Reference: ChEMBL document CHEMBL4680175, “Sulfonamide-based ring-fused analogues for CAN508 as novel carbonic anhydrase inhibitors endowed with antitumor activity: Design, synthesis, and in vitro biological evaluation” (Eur J Med Chem, 2020)
Activity calls are given as the source filed them. The rule behind the calls is not given here.

What was measured:
[1] = tested on: MCF7; assay: Antiproliferative activity against human MCF7 cells measured after 48 hrs under normoxic condition by MTT assay; type: functional, cell-based; conditions: MCF7, 48 h
[2] = biological target: Carbonic anhydrase 1 (Homo sapiens, UniProt P00915); assay: Inhibition of recombinant human carbonic anhydrase 1 preincubated with enzyme for 15 mins by phenol red dye based stopped flow CO2 hydrase assay
[3] = biological target: Carbonic anhydrase 2 (Homo sapiens, UniProt P00918); assay: Inhibition of recombinant human carbonic anhydrase 2 preincubated with enzyme for 15 mins by phenol red dye based stopped flow CO2 hydrase assay
[4] = biological target: Carbonic anhydrase 9 (Homo sapiens, UniProt Q16790); assay: Inhibition of recombinant human carbonic anhydrase 9 preincubated with enzyme for 15 mins by phenol red dye based stopped flow CO2 hydrase assay
[5] = biological target: Carbonic anhydrase 12 (Homo sapiens, UniProt O43570); assay: Inhibition of recombinant human carbonic anhydrase 12 preincubated with enzyme for 15 mins by phenol red dye based stopped flow CO2 hydrase assay
[6] = biological target: Cyclin-dependent kinase 2/cyclin E1 (Homo sapiens, UniProt P24941); assay: Inhibition of CDK2/cyclin E (unknown origin) expressed in baculovirus infected Sf21 insect cells using histone H1 as substrate in presence of [gamma33P]ATP
[7] = biological target: CDK9/cyclin T1 (Homo sapiens, UniProt P50750); assay: Inhibition of human full-length N-terminal GST/His6-tagged CDK9 (1 to 372 residues)/His6-tagged Cyclin-T1 (1 to 726 residues) expressed in sf9 cells using (YSPTSPS)2KK peptide as substrate in presence of [gamma33P]ATP
[8] = tested on: CCRF-CEM; assay: Antitumor activity against human CCRF-CEM cells assessed as cell growth inhibition at 10 uM incubated for 48 hrs by sulforhodamine B assay; type: functional; conditions: read-out: GI
Method in brief: (§1)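 NCI Drug Evaluation Branch protocol: primary single-dose screen at 10 μM across a 57-line human cancer panel. Drug exposure is 48 h. Cell growth and viability are read by sulforhodamine B assay. Data are given as a mean graph of percent growth of treated cells and reported as percentage growth inhibition (GI%).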

[9] = tested on: HOP-92; assay: Antitumor activity against human HOP92 cells assessed as cell growth inhibition at 10 uM incubated for 48 hrs by sulforhodamine B assay; type: functional; conditions: read-out: GI; method in brief: as §1
[10] = tested on: NCI-H226; assay: Antitumor activity against human NCI-H226 assessed as cell growth inhibition at 10 uM incubated for 48 hrs by sulforhodamine B assay; type: functional; conditions: read-out: GI; method in brief: as §1
[11] = tested on: NCI-H322M; assay: Antitumor activity against human NCI-H322M cells assessed as cell growth inhibition at 10 uM incubated for 48 hrs by sulforhodamine B assay; type: functional; conditions: read-out: GI; method in brief: as §1
[12] = tested on: NCI-H522; assay: Antitumor activity against human NCI-H522 cells assessed as cell growth inhibition at 10 uM incubated for 48 hrs by sulforhodamine B assay; type: functional; conditions: read-out: GI; method in brief: as §1
[13] = tested on: KM12; assay: Antitumor activity against human KM12 cells assessed as cell growth inhibition at 10 uM incubated for 48 hrs by sulforhodamine B assay; type: functional; conditions: read-out: GI; method in brief: as §1
[14] = tested on: IGROV-1; assay: Antitumor activity against human IGROV1 cells assessed as cell growth inhibition at 10 uM incubated for 48 hrs by sulforhodamine B assay; type: functional; conditions: read-out: GI; method in brief: as §1
[15] = tested on: A498; assay: Antitumor activity against human A498 cells assessed as cell growth inhibition at 10 uM incubated for 48 hrs by sulforhodamine B assay; type: functional; conditions: read-out: GI; method in brief: as §1
[16] = tested on: UO-31; assay: Antitumor activity against human UO-31 cells assessed as cell growth inhibition at 10 uM incubated for 48 hrs by sulforhodamine B assay; type: functional; conditions: read-out: GI
Method in brief: (§2)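 NCI one-dose screen: 57-cell-line panel exposed at 10 μM for 48 h, Drug Evaluation Branch protocol. Growth and viability read by sulforhodamine B; data given as percent growth inhibition from the mean-graph of percent growth of treated cells.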

[17] = tested on: RXF 393; assay: Antitumor activity against human RXF 393 cells assessed as cell growth inhibition at 10 uM incubated for 48 hrs by sulforhodamine B assay; type: functional; conditions: read-out: GI; method in brief: as §1
[18] = tested on: SN12C; assay: Antitumor activity against human SN12C cells assessed as cell growth inhibition at 10 uM incubated for 48 hrs by sulforhodamine B assay; type: functional; conditions: read-out: GI; method in brief: as §1
[19] = tested on: MCF7; assay: Antitumor activity against human MCF7 cells assessed as cell growth inhibition at 10 uM incubated for 48 hrs by sulforhodamine B assay; type: functional; conditions: read-out: GI; method in brief: as §1
[20] = tested on: T47D; assay: Antitumor activity against human T-47D cells assessed as cell growth inhibition at 10 uM incubated for 48 hrs by sulforhodamine B assay; type: functional; conditions: read-out: GI; method in brief: as §2
[21] = tested on: MDA-MB-468; assay: Antitumor activity against human MDA-MB-468 cells assessed as cell growth inhibition at 10 uM incubated for 48 hrs by sulforhodamine B assay; type: functional; conditions: read-out: GI; method in brief: as §1
[22] = tested on: MCF7; assay: Antiproliferative activity against human MCF7 cells measured after 48 hrs under CoCl2-induced hypoxic condition by MTT assay; type: functional, cell-based; conditions: MCF7, 48 h
[23] = tested on: MDA-MB-468; assay: Antiproliferative activity against human MDA-MB-468 cells measured after 48 hrs under normoxic condition by MTT assay; type: functional, cell-based; conditions: MDA-MB-468, 48 h
[24] = tested on: MCF7; assay: Potency index, ratio of staurosporine IC50 to compound IC50 for antiproliferative activity against human MCF7 cells measured after 48 hrs under normoxic condition by MTT assay; type: functional
[25] = tested on: MCF7; assay: Potency index, ratio of staurosporine IC50 to compound IC50 for antiproliferative activity against human MCF7 cells measured after 48 hrs under CoCl2-induced hypoxic condition by MTT assay; type: functional
[26] = tested on: MDA-MB-468; assay: Potency index, ratio of staurosporine IC50 to compound IC50 for antiproliferative activity against human MDA-MB-468 cells measured after 48 hrs under normoxic condition by MTT assay; type: functional
[27] = tested on: MDA-MB-468; assay: Potency index, ratio of staurosporine IC50 to compound IC50 for antiproliferative activity against human MDA-MB-468 cells measured after 48 hrs under CoCl2-induced hypoxic condition by MTT assay; type: functional
[28] = tested on: MCF7; assay: Induction of cell cycle arrest in human MCF7 cells assessed as accumulation at G2/M phase at IC50 concentration incubated for 24 hrs by PI/RNase staining based flow cytometric analysis; type: functional
Method in brief: (§3)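 Cells were washed in ice-cold PBS, fixed in ice-cold 70% ethanol, treated with 100 µg/mL RNase and stained with 40 µg/mL PI. DNA content was read by flow cytometry, with sub-G1 compared against control.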

[29] = tested on: MCF7; assay: Induction of cell cycle arrest in human MCF7 cells assessed as decrease in S phase population at IC50 concentration incubated for 24 hrs by PI/RNase staining based flow cytometric analysis; type: functional; method in brief: as §3
[30] = tested on: MCF7; assay: Induction of cell cycle arrest in human MCF7 cells assessed as fold increase in apoptotic cells at sub-G1 phase at IC50 concentration incubated for 24 hrs by PI/RNase staining based flow cytometric analysis relative to control; type: functional; method in brief: as §3
[31] = tested on: MCF7; assay: Induction of apoptosis in human MCF7 cells assessed as early apoptotic cells by Annexin V-FITC/propidium iodide staining based flow cytometric analysis (reference value: 0.47 %); type: functional
[32] = tested on: MCF7; assay: Induction of apoptosis in human MCF7 cells assessed as late apoptotic cells by Annexin V-FITC/propidium iodide staining based flow cytometric analysis (reference value: 0.29 %); type: functional
[33] = tested on: MCF7; assay: Induction of apoptosis in human MCF7 cells assessed as necrotic cells by Annexin V-FITC/propidium iodide staining based flow cytometric analysis (reference value: 1.3 %); type: functional
[34] = tested on: MCF7; assay: Induction of apoptosis in human MCF7 cells assessed as fold increase in apoptotic cells by Annexin V-FITC/propidium iodide staining based flow cytometric analysis relative to control; type: functional
[35] = tested on: MDA-MB-468; assay: Antiproliferative activity against human MDA-MB-468 cells measured after 48 hrs under CoCl2-induced hypoxic condition by MTT assay; type: functional, cell-based; conditions: MDA-MB-468, 48 h
[36] = tested on: NCI/ADR-RES; assay: Antitumor activity against human NCI/ADR-RES cells assessed as cell growth inhibition at 10 uM incubated for 48 hrs by sulforhodamine B assay; type: functional, cell-based; method in brief: as §1

Carbonic anhydrase 1, sequence (P00915 whole entry): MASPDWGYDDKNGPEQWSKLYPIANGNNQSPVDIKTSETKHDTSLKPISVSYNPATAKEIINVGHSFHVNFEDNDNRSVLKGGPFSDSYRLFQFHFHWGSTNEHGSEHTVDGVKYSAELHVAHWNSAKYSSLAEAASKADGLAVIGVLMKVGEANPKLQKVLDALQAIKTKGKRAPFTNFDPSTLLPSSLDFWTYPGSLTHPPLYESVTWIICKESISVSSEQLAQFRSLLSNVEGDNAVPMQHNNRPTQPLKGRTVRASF
CDK9/cyclin T1, sequence (O60563 whole entry, the tested form may be a part): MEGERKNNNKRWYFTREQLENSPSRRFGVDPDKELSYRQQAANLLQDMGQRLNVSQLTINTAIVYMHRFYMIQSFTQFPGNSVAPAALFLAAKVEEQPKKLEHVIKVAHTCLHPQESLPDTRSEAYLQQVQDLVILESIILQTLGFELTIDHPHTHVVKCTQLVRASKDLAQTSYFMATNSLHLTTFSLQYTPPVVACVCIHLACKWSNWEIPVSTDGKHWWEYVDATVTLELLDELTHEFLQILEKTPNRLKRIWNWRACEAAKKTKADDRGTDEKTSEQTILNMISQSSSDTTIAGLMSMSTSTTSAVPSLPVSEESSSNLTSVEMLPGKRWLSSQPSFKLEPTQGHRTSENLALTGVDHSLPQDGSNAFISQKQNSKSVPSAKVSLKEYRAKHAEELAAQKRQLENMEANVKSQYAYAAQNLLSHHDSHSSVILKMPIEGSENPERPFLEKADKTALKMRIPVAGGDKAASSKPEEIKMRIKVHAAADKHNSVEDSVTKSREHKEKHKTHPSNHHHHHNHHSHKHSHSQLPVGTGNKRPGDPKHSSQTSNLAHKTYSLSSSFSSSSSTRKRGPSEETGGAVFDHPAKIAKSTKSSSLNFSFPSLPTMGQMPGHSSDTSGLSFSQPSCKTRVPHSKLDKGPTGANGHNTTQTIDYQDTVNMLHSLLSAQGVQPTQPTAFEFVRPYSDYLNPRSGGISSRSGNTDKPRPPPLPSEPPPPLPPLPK
CDK9/cyclin T1, sequence (P50750 whole entry, the tested form may be a part): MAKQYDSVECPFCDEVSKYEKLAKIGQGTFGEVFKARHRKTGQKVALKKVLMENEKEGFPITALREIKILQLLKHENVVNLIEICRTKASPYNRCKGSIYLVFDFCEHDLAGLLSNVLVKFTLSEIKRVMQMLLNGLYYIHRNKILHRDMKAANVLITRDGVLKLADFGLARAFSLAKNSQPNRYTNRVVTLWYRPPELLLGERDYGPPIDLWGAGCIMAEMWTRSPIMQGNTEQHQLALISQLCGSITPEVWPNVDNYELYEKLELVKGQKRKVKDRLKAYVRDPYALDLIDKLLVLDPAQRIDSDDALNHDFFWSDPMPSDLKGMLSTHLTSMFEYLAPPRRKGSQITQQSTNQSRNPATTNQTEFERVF
Carbonic anhydrase 12, sequence (O43570 whole entry): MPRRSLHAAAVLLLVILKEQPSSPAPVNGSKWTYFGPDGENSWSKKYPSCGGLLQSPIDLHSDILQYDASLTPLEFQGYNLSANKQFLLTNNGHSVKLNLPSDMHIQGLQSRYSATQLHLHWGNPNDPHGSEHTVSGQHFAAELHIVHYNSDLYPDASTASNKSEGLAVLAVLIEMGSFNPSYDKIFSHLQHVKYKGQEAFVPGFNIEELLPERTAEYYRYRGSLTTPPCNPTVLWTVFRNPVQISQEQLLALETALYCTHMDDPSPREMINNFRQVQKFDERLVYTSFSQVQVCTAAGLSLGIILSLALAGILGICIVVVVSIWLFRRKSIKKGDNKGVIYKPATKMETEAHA

Structure (SMILES): N#Cc1c(-c2ccccc2)nc2c(/N=N/c3ccc(S(N)(=O)=O)cc3)c(N)nn2c1N
- IC50 [1]: 660 nM
- Ki [2]: 2680 nM
- Ki [3]: 922 nM
- Ki [4]: 33.5 nM
- Ki [5]: 39.4 nM
- IC50 [6]: > 12500 nM
- IC50 [7]: > 12500 nM
- inhibition of growth at 10 µM [8]: 21%
- inhibition of growth at 10 µM [9]: 27%
- inhibition of growth at 10 µM [10]: 24%
- inhibition of growth at 10 µM [11]: 21%
- inhibition of growth at 10 µM [12]: 54%
- inhibition of growth at 10 µM [13]: 50%
- inhibition of growth at 10 µM [14]: 35%
- inhibition of growth at 10 µM [15]: 30%
- inhibition of growth at 10 µM [16]: 25%
- inhibition of growth at 10 µM [17]: 42%
- inhibition of growth at 10 µM [18]: 24%
- inhibition of growth at 10 µM [19]: 60%
- inhibition of growth at 10 µM [20]: 26%
- inhibition of growth at 10 µM [21]: 58%
- IC50 [22]: 960 nM
- IC50 [23]: 1890 nM
- Ratio IC50 [24]: 5
- Ratio IC50 [25]: 9
- Ratio IC50 [26]: 2.3
- Ratio IC50 [27]: 6
- Activity [28]: Active
- Activity [29]: Active
- fold change (FC) [30]: 7
- Activity [31]: 8.46%
- Activity [32]: 16.94%
- Activity [33]: 2.64%
- fold change (FC) [34]: 26
- IC50 [35]: 1070 nM
- Activity [36]: inactive
